Laboratory results published in ChEMBL document CHEMBL3414433, “Discovery and profiling of a selective and efficacious Syk inhibitor” (J Med Chem, 2015).
Active and inactive are the calls of the source. The rule behind the calls is not given here.

How the values were obtained:
[1] = target: T1, Tyrosine-protein kinase SYK (Homo sapiens, UniProt P43405); test: Competitive binding affinity to human SYK
In short: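 Kd was then determined for the kinases affected at that concentration.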

[2] = target: Interleukin-1 receptor-associated kinase 1 (Homo sapiens, UniProt P51617); test: Competitive binding affinity to human IRAK1
Rattus norvegicus = test: Antiarthritic activity in Lewis rat collagen-induced arthritis model assessed as reduction of proteoglycan loss in hind paw at 3 to 30 mg/kg, po qd administered on day 15 post immunization measured after day 28 by Giemsa/safranin O staining-based assay; assay type: functional, organism-based
In short: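 Female Lewis rats (140−160 g), arthritis induced by porcine collagen immunization (day 0) and boost (day 7); rats with swollen joints randomized, dosed orally once daily from day 15 to day 28. Hind paws taken on day 28, fixed in 10% buffered formalin for 48 h, decalcified over 16 days, paraffin-embedded; 3 μm sections stained with Giemsa and safranin O and scored.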

[3] = target: T1, Tyrosine-protein kinase SYK; test: Inhibition of Syk in anti-igM stimulated human Ramos B cells assessed as phospho-BLNK level preincubated for 30 mins followed by anti-IgM stimulation measured after 15 mins by flow cytometric analysis; assay type: cell-based
[4] = target: T2, Tyrosine-protein kinase Mer (Homo sapiens, UniProt Q12866); test: Competitive binding affinity to human MERTK
T2 sequence (Q12866 whole entry): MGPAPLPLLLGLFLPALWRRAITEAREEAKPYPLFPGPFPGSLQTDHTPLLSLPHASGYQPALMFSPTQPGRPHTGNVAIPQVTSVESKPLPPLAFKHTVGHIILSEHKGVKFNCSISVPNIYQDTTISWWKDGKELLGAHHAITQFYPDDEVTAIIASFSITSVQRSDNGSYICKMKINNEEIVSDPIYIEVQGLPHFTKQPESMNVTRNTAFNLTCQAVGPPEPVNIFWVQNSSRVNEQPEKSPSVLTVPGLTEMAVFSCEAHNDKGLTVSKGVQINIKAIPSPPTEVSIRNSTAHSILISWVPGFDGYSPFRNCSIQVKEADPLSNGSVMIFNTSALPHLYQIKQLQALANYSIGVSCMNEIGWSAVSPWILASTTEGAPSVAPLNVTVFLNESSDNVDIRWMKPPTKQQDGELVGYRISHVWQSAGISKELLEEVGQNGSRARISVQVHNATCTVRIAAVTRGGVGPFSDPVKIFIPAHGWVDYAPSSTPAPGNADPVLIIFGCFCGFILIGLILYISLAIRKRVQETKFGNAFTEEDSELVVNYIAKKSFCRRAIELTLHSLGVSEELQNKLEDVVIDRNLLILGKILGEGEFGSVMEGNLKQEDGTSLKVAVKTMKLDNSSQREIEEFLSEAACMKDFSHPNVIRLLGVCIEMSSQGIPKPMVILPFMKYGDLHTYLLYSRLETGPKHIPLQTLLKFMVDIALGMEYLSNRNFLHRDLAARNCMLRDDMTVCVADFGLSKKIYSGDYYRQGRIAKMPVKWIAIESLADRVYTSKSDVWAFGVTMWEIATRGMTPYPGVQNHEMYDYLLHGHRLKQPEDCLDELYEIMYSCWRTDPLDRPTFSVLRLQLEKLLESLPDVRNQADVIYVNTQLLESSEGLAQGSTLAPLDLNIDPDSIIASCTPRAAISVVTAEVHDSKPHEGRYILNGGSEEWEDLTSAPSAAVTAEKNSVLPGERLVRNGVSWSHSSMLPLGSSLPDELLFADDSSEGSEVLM

[5] = Drug uptake in blood of Lewis rat collagen-induced arthritis model at 3 mg/kg, po qd administered on day 15 post immunization measured at 4 hrs on day 18; assay type: ADME, organism-based; design: dose 3 mg/kg, route oral; conditions: read-out: Drug uptake
In short: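 Collagen-arthritic Lewis rats given 3, 10 or 30 mg/kg p.o. once daily from day 15; blood levels measured on day 18 (third day of treatment) at 4, 8 and 24 h after dosing.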

[6] = target: T3, Tyrosine-protein kinase ZAP-70 (Homo sapiens, UniProt P43403); test: Competitive binding affinity to human ZAP70
T3 sequence (P43403 whole entry): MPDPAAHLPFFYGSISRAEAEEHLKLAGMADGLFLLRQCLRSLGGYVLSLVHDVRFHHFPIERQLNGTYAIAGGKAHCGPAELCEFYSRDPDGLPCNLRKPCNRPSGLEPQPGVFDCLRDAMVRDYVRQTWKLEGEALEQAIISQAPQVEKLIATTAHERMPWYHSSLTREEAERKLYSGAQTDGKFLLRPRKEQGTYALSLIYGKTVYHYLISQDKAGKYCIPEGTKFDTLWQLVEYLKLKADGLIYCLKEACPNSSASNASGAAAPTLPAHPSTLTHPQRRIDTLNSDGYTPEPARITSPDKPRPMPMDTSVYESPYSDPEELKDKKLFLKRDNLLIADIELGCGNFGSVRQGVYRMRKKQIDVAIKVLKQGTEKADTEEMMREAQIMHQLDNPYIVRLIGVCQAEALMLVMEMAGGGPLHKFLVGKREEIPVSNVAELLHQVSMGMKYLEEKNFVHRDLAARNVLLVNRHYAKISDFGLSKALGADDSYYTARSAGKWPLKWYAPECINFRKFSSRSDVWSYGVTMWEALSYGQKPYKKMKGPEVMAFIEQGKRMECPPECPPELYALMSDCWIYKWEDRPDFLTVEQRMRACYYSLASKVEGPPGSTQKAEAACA

Chain of Interleukin-1 receptor-associated kinase 1 (P51617 whole entry): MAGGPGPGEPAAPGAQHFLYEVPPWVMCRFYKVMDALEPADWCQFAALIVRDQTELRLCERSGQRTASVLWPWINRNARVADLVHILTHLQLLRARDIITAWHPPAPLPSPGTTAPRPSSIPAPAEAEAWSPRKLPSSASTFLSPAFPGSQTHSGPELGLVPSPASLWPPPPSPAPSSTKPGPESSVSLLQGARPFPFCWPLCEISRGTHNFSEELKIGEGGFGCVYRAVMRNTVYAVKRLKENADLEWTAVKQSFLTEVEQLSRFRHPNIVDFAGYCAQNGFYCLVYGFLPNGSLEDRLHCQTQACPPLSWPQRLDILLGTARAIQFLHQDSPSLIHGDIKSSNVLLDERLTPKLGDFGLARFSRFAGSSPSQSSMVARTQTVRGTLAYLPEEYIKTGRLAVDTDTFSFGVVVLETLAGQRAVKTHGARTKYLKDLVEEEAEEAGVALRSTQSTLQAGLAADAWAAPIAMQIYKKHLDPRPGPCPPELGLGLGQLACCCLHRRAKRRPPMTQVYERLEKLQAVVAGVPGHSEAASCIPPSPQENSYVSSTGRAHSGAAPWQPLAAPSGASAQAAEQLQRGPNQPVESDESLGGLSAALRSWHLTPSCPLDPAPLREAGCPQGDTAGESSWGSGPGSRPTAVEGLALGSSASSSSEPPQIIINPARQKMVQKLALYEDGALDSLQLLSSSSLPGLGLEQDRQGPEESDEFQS

- Kd [1]: 0.64 nM
- Kd [2]: 67 nM
- IC50 [3]: 99 nM
- Kd [4]: 150 nM
- concentration at 4 h [5]: 126 nM
- Kd [6]: 65 nM
SMILES: NC(=O)c1nnc(N[C@@H]2CCCC[C@@H]2N)nc1Nc1cccc2cc[nH]c12
- Activity (Rattus norvegicus): Active
